Results on two compounds are retold here after ChEMBL document CHEMBL4680121, “Development of (4-methoxyphenyl)-1H-tetrazol-5-amine regioisomers as a new class of selective antitubercular agents” (Eur J Med Chem, 2020).

≈ marks a conversion by molar mass, not a printed value. A value given as a limit tells only on which side of the number the result lay.

One assay concerns Klebsiella pneumoniae. Nature of the assay: Antibacterial activity against Klebsiella pneumoniae ATCC 10031 assessed as bacterial growth inhibition measured after 18 hrs by two-fold serial microdilution method. The assay is classed as functional. In outline: (§1)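 Two-fold serial broth microdilution in MH II medium following modified CLSI procedures. Compounds were dissolved in DMSO and diluted in medium to at most 1% solvent, tested from 0.03125 to 512 μg/ml. Final inoculum 10^6 CFU/ml. MIC was taken as the lowest concentration with no visible growth after 18 h at 35 °C.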
For orientation: In broth dilution the organism is exposed to a series of concentrations in liquid medium.

The next assay has as its system V79. Nature of the assay: Cytotoxicity against Chinese Hamster V79 cells assessed as reduction in cell viability measured after 72 hrs by MTT assay. It counts as cell-based. Conditions: Cricetulus griseus, V79, 72 h. In outline: (§2)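 MTT viability assay on cells grown in DMEM with 10% heat-inactivated FBS, penicillin/streptomycin and 20 mM HEPES at 37 °C/5% CO2. Cells were seeded at 1×10^4 per well and allowed to adhere for 24 h, then the medium was refreshed. Compounds were added at 20–140 μM for 72 h at 37 °C, followed by MTT (0.5 mg/mL in serum-free medium) for 4 h. Untreated cells served as control. IC50 is the concentration giving 50% growth inhibition versus control.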
(In general: Tetrazolium dyes change colour on reduction, which living cells bring about.)

The subject of assay [1] is Mycobacterium tuberculosis. Nature of the assay: Antitubercular activity against Mycobacterium tuberculosis H37Rv ATCC 25618 assessed as ethambutol MIC incubated for 14 days in presence of ethambutol by MABA method. Conditions: H37Rv ATCC 25618, 336 h, time 14 day. It counts as functional. In short, it runs like this:
(§3)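 In Middlebrook 7H9 with 10% OADC, the reference drug (INH, RMP, SM or EMB) at 1 to 1/32 of its MIC alone was mixed with the test derivative fixed at 1/2 its MIC. 4 ml samples were inoculated with McFarland 1 suspension and incubated 14 days at 37 °C. MIC is the lowest drug concentration in combination that inhibited growth.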
(Resazurin is reduced to fluorescent resorufin, in cell work by metabolically active cells.)

Assay [2] relates to Mycobacterium tuberculosis. The assay can be described thus: Antitubercular activity against Mycobacterium tuberculosis Spec.192 assessed as inhibition of microbial growth incubated for 1 week by MABA method. It counts as functional. The note with it: Mycobacterium tuberculosis, 192, 168 h; time 1 weeks. In outline: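 Microplate Alamar Blue assay in Middlebrook 7H9 broth with 10% OADC. Inoculum from fresh LJ culture was adjusted to McFarland 1 and diluted 1:20. DMSO stocks were two-fold serially diluted to final 0.125–512 µg/ml, with growth and sterile controls. Plates ran 1 week at 37 °C, then Alamar blue was added for 24 h. MIC is the lowest concentration preventing the blue-to-pink change.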

For assay [3], the system named is Mycobacterium tuberculosis. The assay can be described thus: Antitubercular activity against Mycobacterium tuberculosis Spec.192 assessed as fractional inhibitory concentration index in presence of 1/2 x MIC rifampicin incubated for 14 days by MABA method. The assay is classed as functional. The note with it: time 14 day. In outline: (§4)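 Interaction analysis in Middlebrook 7H9 with 10% OADC. Combination MICs came from mixing the derivative (1 to 1/32 MIC) with the reference drug at 1/2 MIC, and the reverse, after 14 days at 37 °C with McFarland 1 inoculum. FICI was calculated from the combination MIC values and the MICs alone.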

Assay [4] relates to Mycobacterium tuberculosis. The assay can be described thus: Antitubercular activity against Mycobacterium tuberculosis H37Rv ATCC 25618 assessed as reduction in bacterial growth incubated for 14 days in presence of 1/2 x MIC ethambutol by MABA method. It counts as functional. The note with it: H37Rv ATCC 25618, 336 h, time 14 day. In outline: (§5)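 Checkerboard-type combination in Middlebrook 7H9 with 10% OADC. The test derivative at 1 to 1/32 of its MIC alone was mixed with the reference drug fixed at 1/2 its MIC. 4 ml samples were inoculated with McFarland 1 suspension and incubated 14 days at 37 °C. MIC is the lowest derivative concentration in combination that inhibited growth in liquid medium.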

Assay [5] deals with Mycobacterium tuberculosis. The assay can be described thus: Potentiation of streptomycin-induced antimycobacterial activity against Mycobacterium tuberculosis Spec.192 assessed as fold decrease in streptomycin MIC at 1/2X MIC incubated for 14 days in presence of streptomycin by MABA method. The assay is classed as functional. Conditions: time 14 day. In outline:
(§6)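 Combination assay in Middlebrook 7H9 broth with 10% OADC. The reference drug (INH, RMP, SM or EMB) was varied from 1 to 1/32 of its MIC, and the test derivative was fixed at 1/2 its own MIC. Single-agent MICs were determined first by MABA. Inoculum was 1 McFarland, with 14 days of incubation at 37 °C. The endpoint was the lowest reference-drug concentration that inhibited growth.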

The test system of another assay is HaCaT. Nature of the assay: Cytotoxicity against human HaCaT cells assessed as reduction in cell viability measured after 72 hrs by MTT assay. It counts as cell-based. In short, it runs like this:
as §2

Assay [6] relates to Mycobacterium tuberculosis. Nature of the assay: Potentiation of streptomycin-induced antimycobacterial activity against Mycobacterium tuberculosis H37Rv ATCC 25618 assessed as fold decrease in streptomycin MIC at 1/2X MIC incubated for 14 days in presence of streptomycin by MABA method. The assay is classed as functional. Conditions: time 14 day. In outline:
as §6

For assay [7], the system named is Staphylococcus aureus. Nature of the assay: Antibacterial activity against Staphylococcus aureus NCTC 4163 assessed as bacterial growth inhibition measured after 18 hrs by two-fold serial microdilution method. The assay is classed as functional. In outline:
as §1

The test system of assay [8] is Mycobacterium tuberculosis. The assay can be described thus: Antitubercular activity against Mycobacterium tuberculosis Spec.192 assessed as reduction in bacterial growth incubated for 14 days in presence of 1/2 x MIC rifampicin by MABA method. It counts as functional. The note with it: Mycobacterium tuberculosis, 192, 336 h; time 14 day. In short, it runs like this: as §5

Assay [9] relates to Staphylococcus epidermidis. The assay can be described thus: Antibacterial activity against Staphylococcus epidermidis ATCC 12228 assessed as bacterial growth inhibition measured after 18 hrs by two-fold serial microdilution method. It counts as functional. In short, it runs like this:
as §1

The test system of assay [10] is Mycobacterium tuberculosis. Nature of the assay: Antitubercular activity against Mycobacterium tuberculosis Spec.192 assessed as fractional inhibitory concentration index in presence of 1/2 x MIC isoniazid incubated for 14 days by MABA method. Conditions: time 14 day. The assay is classed as functional. In outline:
as §4

The subject of assay [11] is Mycolicibacterium fortuitum. The assay can be described thus: Antibacterial activity against Mycobacterium fortuitum assessed as inhibition of microbial growth incubated for 1 week by MABA method. Conditions: 168 h, time 1 weeks. The assay is classed as functional. In short, it runs like this:
(§7)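 Microplate Alamar Blue assay using two-fold serial microdilution in Middlebrook 7H9 broth with 10% OADC, compounds 0.125–512 µg/ml from DMSO stocks. Inoculum came from fresh LJ culture, was adjusted to McFarland 1 and diluted 1:20. Plates were incubated 1 week at 37 °C, Alamar blue was added and plates were re-incubated 24 h. MIC was the lowest concentration preventing the blue-to-pink change. Each plate carried growth and sterile controls.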

The test system of assay [12] is Mycobacterium tuberculosis. Nature of the assay: Antitubercular activity against Mycobacterium tuberculosis H37Rv ATCC 25618 assessed as reduction in bacterial growth incubated for 14 days in presence of 1/2 x MIC isoniazid by MABA method. The assay is classed as functional. Conditions: H37Rv ATCC 25618, 336 h, time 14 day. In short, it runs like this:
as §5

In assay [13] the test system is Mycobacterium tuberculosis. Nature of the assay: Antitubercular activity against Mycobacterium tuberculosis Spec.192 assessed as streptomycin MIC incubated for 14 days in presence of streptomycin by MABA method. The note with it: Mycobacterium tuberculosis, 192, 336 h; time 14 day. The assay is classed as functional. In short, it runs like this: as §3
The test system of assay [14] is Mycobacterium intracellulare. Nature of the assay: Antimycobacterial activity against Mycobacterium intracellulare assessed as inhibition of microbial growth incubated for 1 week by MABA method. The assay is classed as functional. The note with it: 168 h, time 1 weeks. In short, it runs like this: as §7
The test system of assay [15] is Mycobacterium tuberculosis. The assay can be described thus: Antitubercular activity against Mycobacterium tuberculosis H37Rv ATCC 25618 assessed as reduction in bacterial growth incubated for 14 days in presence of 1/2 x MIC streptomycin by MABA method. The assay is classed as functional. The note with it: H37Rv ATCC 25618, 336 h, time 14 day. In outline:
as §5

The test system of assay [16] is Mycobacterium tuberculosis. Nature of the assay: Antitubercular activity against Mycobacterium tuberculosis Spec.192 assessed as fractional inhibitory concentration index in presence of 1/2 x MIC streptomycin incubated for 14 days by MABA method. It counts as functional. Conditions: time 14 day. In outline: as §4
The subject of assay [17] is Mycobacterium tuberculosis. The assay can be described thus: Antitubercular activity against Mycobacterium tuberculosis H37Rv ATCC 25618 assessed as reduction in bacterial growth incubated for 14 days in presence of 1/2 x MIC rifampicin by MABA method. The assay is classed as functional. Conditions: H37Rv ATCC 25618, 336 h, time 14 day. In outline: as §5
Assay [18] has as its system Staphylococcus aureus. Nature of the assay: Antibacterial activity against Staphylococcus aureus ATCC 6538 assessed as bacterial growth inhibition measured after 18 hrs by two-fold serial microdilution method. It counts as functional. In outline: as §1

For `COc1ccc(-n2nnnc2Nc2cccc(Br)c2)cc1`, the MIC (in general, the lowest concentration that inhibits growth of the organism) in the assay with Klebsiella pneumoniae was greater than 256 µg/mL; in assay [1] it was 1 µg/mL; in [2] it was 2 µg/mL; in [4] it was 0.5 µg/mL; in the assay with Staphylococcus aureus [7] it was greater than 256 µg/mL; in [8], 0.5 µg/mL. The MIC in assay [9] was greater than 256 µg/mL; in assay [11], 256 µg/mL; in [12] it was 0.25 µg/mL; in assay [13] it was 0.25 µg/mL; in [14], 128 µg/mL; in assay [15], 0.5 µg/mL. The minimum inhibitory concentration (MIC) in assay [17] is 0.5 µg/mL; in the assay with Staphylococcus aureus [18] it was greater than 256 µg/mL. The IC50 (in general, the concentration needed to halve the response being measured) in the assay on V79 turned out to be 241 µM; in the assay with HaCaT it was 138 µM. The entries for the “fractional inhibitory concentration index (FICI)” value in assay [3], in [10] and in assay [16] were 0.5, 4.125 and 0.5, respectively. In addition, the “fold change (FC)” value in assay [5] and in assay [6] was 2 throughout.
In the case of `COc1ccc(-n2nnnc2Nc2ccc(Br)cc2)cc1`, the minimum inhibitory concentration (MIC) was greater than 256 µg/mL with Klebsiella pneumoniae; 1 µg/mL in [1]; 2 µg/mL in assay [2]; 0.25 µg/mL in assay [4]; greater than 256 µg/mL with Staphylococcus aureus [7]; 0.5 µg/mL in [8]. The MIC in assay [9] is 256 µg/mL (≈ 739 µM); in assay [11], greater than 512 µg/mL; in [12] it was 0.25 µg/mL; in assay [13], 0.25 µg/mL; in assay [14], 128 µg/mL; in [15], 0.25 µg/mL. Also, the MIC is 0.5 µg/mL in [17] and greater than 256 µg/mL in the assay on Staphylococcus aureus [18]. For the same compound, the IC50 in the assay with V79 stood at 212 µM; in the assay on HaCaT, 131 µM. Moreover, the “fractional inhibitory concentration index (FICI)” value in [3] is reported as 0.5; in assay [10], 4.125; in [16], 0.375. Also, the “fold change (FC)” value in assay [5] and in [6] was 4 throughout.
